pEC50: −log10 of the molar value. Calls of active or inactive are those of the source. No cut-off for these calls is given here.
Columns and labels:
[1] = test system: Trypanosoma brucei brucei; assay: Antitrypanosomal activity against bloodstream forms of Trypanosoma brucei brucei strain 427 assessed as growth inhibition measured after 48 hrs by Alamar blue assay; format: functional, organism-based; conditions: Trypanosoma brucei, 427, 48 h
Method in brief: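 Bloodstream T. b. brucei 427 at 5 x 10^3 cells/well in supplemented HMI-9 with 10% FBS. Compounds in DMSO over 0.01–50 μM, triplicates. After 48 h exposure, Alamar blue was added for 4 h at 37°C. Fluorescence read at ex/em 530/590 nm; suramin was the positive control. EC50 = half-maximal trypanosomal viability.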

[2] = test system: Trypanosoma brucei gambiense; assay: Antitrypanosomal activity against bloodstream forms of Trypanosoma brucei gambiense 130R assessed as growth inhibition incubated for 68 hrs followed by treated with resazurin 4 to 6 hrs by resazurin based fluorescence assay; format: functional, organism-based
Method in brief: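 Bloodstream 130R at 4x10^4 parasites/well in HMI-9 with 15% heat-inactivated fetal calf and 5% human serum. Eleven 3-fold dilutions spanned 100 to 0.002 μM. Plates ran 68 h at 37 °C in 5% CO2, then resazurin for 4–6 h. Fluorescence read at ex/em 536/588 nm; melarsoprol was the control.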

[3] = test system: Trypanosoma brucei rhodesiense; assay: Antitrypanosomal activity against bloodstream forms of Trypanosoma brucei rhodesiense STIB 900 assessed as growth inhibition incubated for 70 hrs followed by treated with resazurin 2 to 4 hrs by resazurin based fluorescence assay; format: functional, organism-based
Method in brief: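 Bloodstream STIB 900 at 2x10^4 parasites/well in HMI-9 with 15% heat-inactivated horse serum. Eleven 3-fold dilutions spanned 100 to 0.002 μM. Plates ran 70 h at 37 °C in 5% CO2, then resazurin for 2–4 h. Fluorescence read at ex/em 536/588 nm; melarsoprol was the control.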

[4] = test system: HepG2; assay: (§1) Cytotoxicity against human HepG2 cells assessed as cell growth measured after 72 hrs mby MTT assay; format: toxicity, cell-based; conditions: hepg2, 72 h
Method in brief: (§2)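 HepG2 in DMEM:F12 with 10% FBS were seeded at 5 x 10^5 cells/mL and allowed 18-24 h. Compounds in DMSO over 0.01–300 μM for 72 h. MTT was then added for 30 min, formazan dissolved in DMSO and absorbance read at 550 nm. Triplicates; SDS (10%) and podophyllotoxin were the controls. CC50 = half-maximal cellular viability.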

[5] = Selectivity index, ratio of CC50 for cytotoxicity against human HepG2 cells to EC50 for Antitrypanosomal activity against bloodstream forms of Trypanosoma brucei brucei strain 427; format: toxicity, cell-based; conditions: read-out: Selectivity Index
[6] = test system: Trypanosoma brucei rhodesiense; assay: Inhibition of Trypanosoma brucei rhodesiense MVAT4 strain Cathepsin-L expressed in Pichia pastoris at 10 uM relative to control
Method in brief: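 Trypanosomal cathepsin L, expressed in Pichia pastoris and purified, was tested at 10 μM after 1 hour. The read-out was percentage inhibition, with E-64 as positive control.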

[7] = Metabolic stability in mouse liver microsomes assessed as half life at 0.1 uM measured for every 15 mins by HPLC-MS/MS analysis; format: ADME, Microsome; conditions: 0.25 h
[8] = Selectivity index, ratio of CC50 for cytotoxicity against human HepG2 cells to EC50 for Antitrypanosomal activity against bloodstream forms of Trypanosoma brucei rhodesiense STIB 900; format: toxicity, cell-based
[9] = Metabolic stability in mouse liver S9 fraction assessed as half life at 0.1 uM measured for every 15 mins by HPLC-MS/MS analysis; format: ADME, subcellular; conditions: s9, 0.25 h
[10] = Selectivity index, ratio of CC50 for cytotoxicity against human HepG2 cells to EC50 for Antitrypanosomal activity against bloodstream forms of Trypanosoma brucei gambiense 130R; format: toxicity, cell-based
[11] = Initial plasma concentration in C57BL/6 mouse at 1 mg/kg, iv measured upto 24 hrs by LC-MS/MS analysis; format: ADME, organism-based
Method in brief: (§3)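 Fasted male C57BL/6 mice (n = 3/group) were given a single IV dose of 1 mg/kg. Vehicle was 5% DMSO, 10% solutol and 85% PBS with 20% Captisol, at 1 mL/kg. Blood was taken at 0.083, 0.25, 0.5, 1, 2, 4, 6, 8 and 24 h and spun at 4°C to plasma. Plasma levels were measured by LC-MS/MS and parameters derived by non-compartmental analysis.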

[12] = Half life in C57BL/6 mouse at 1 mg/kg, iv measured upto 24 hrs by LC-MS/MS analysis; format: ADME, organism-based; conditions: in vivo; method in brief: as §3
[13] = AUC (0 to t) in C57BL/6 mouse at 1 mg/kg, iv measured upto 24 hrs by LC-MS/MS analysis; format: ADME, organism-based; conditions: in vivo; method in brief: as §3
[14] = AUC (0 to infinity) in C57BL/6 mouse at 1 mg/kg, iv measured upto 24 hrs by LC-MS/MS analysis; format: ADME, organism-based; conditions: in vivo; method in brief: as §3
[15] = Apparent volume of distribution in C57BL/6 mouse at 1 mg/kg, iv measured upto 24 hrs by LC-MS/MS analysis; format: ADME, organism-based; conditions: in vivo, read-out: Vz; method in brief: as §3
[16] = Clearance in C57BL/6 mouse at 1 mg/kg, iv measured upto 24 hrs by LC-MS/MS analysis; format: ADME, organism-based; conditions: in vivo; method in brief: as §3
[17] = Volume of distribution at steady state in C57BL/6 mouse at 1 mg/kg, iv measured upto 24 hrs by LC-MS/MS analysis; format: ADME, organism-based; conditions: in vivo, read-out: Vdss; method in brief: as §3
[18] = Mean residence time in C57BL/6 mouse at 1 mg/kg, iv measured upto 24 hrs by LC-MS/MS analysis; format: ADME, organism-based; conditions: in vivo; method in brief: as §3
[19] = Tmax in C57BL/6 mouse at 5 mg/kg, po measured upto 24 hrs by LC-MS/MS analysis; conditions: in vivo
[20] = Cmax in C57BL/6 mouse at 5 mg/kg, po measured upto 24 hrs by LC-MS/MS analysis; conditions: in vivo
[21] = Half life in C57BL/6 mouse at 5 mg/kg, po measured upto 24 hrs by LC-MS/MS analysis; conditions: in vivo
[22] = AUC (0 to t) in C57BL/6 mouse at 5 mg/kg, po measured upto 24 hrs by LC-MS/MS analysis; conditions: in vivo
[23] = Oral bioavailability in C57BL/6 mouse at 5 mg/kg measured upto 24 hrs by LC-MS/MS analysis; conditions: in vivo
[24] = AUC (0 to infinity) in C57BL/6 mouse at 5 mg/kg, po measured upto 24 hrs by LC-MS/MS analysis; conditions: in vivo
[25] = Mean residence time in C57BL/6 mouse at 5 mg/kg, po measured upto 24 hrs by LC-MS/MS analysis; conditions: in vivo
[26] = test system: Trypanosoma brucei rhodesiense; assay: In vivo antitrypanosomal activity against Trypanosoma brucei rhodesiense infected in female NMRI mouse assessed survival rate at 200 mg/kg, po qd measured upto 60 days; conditions: time <= 60.0 day
[27] = test system: Trypanosoma brucei brucei; assay: In vivo antitrypanosomal activity against Trypanosoma brucei brucei AnTat1.1 trypomastigotes expressing Renilla luciferase infected in BALB/c mouse assessed reduction in parasitemia at 100 mg/kg, po treated for 5 days; conditions: time 5.0 day
[28] = test system: Trypanosoma brucei brucei; assay: In vivo antitrypanosomal activity against Trypanosoma brucei brucei AnTat1.1 trypomastigotes expressing Renilla luciferase infected in BALB/c mouse assessed suppression of parasite growth at 100 mg/kg, po treated for 5 days; conditions: time 5.0 day
[29] = test system: Trypanosoma brucei brucei; assay: In vivo antitrypanosomal activity against Trypanosoma brucei brucei AnTat1.1 trypomastigotes expressing Renilla luciferase infected in BALB/c mouse assessed suppression of parasite growth at 100 mg/kg, ip treated for 5 days; conditions: time 5.0 day
[30] = as §1; format: toxicity, cell-based; conditions: HepG2 cells; method in brief: as §2

SMILES | pEC50 [1] | pEC50 [2] | pEC50 [3] | CC50 [4] [µM] | selectivity ratio [5] | inhibition [6] | t1/2 [7] [min] | further results
CS(=O)(=O)/C=C/CNC(=O)c1ccc([N+](=O)[O-])o1 | 6.36 | 7.22 | 7.30 | 21.8 | 49.5 | 21.2% | > 60 | 
O=C(NC/C=C/S(=O)(=O)c1ccccc1)c1ccc([N+](=O)[O-])o1 | 6.01 | 6.70 | 5.75 | 59.4 | 60.6 | 17.7% | > 60 | selectivity ratio [8]: 33.5; t1/2 [9]: 12.99 min
CS(=O)(=O)CCCNC(=O)c1cccs1 | < 4.52 |  |  | > 150 |  | inactive |  | 
CNC(=O)CCCNC(=O)c1ccc([N+](=O)[O-])s1 | 5.39 | 5.73 | 5.71 | 69.5 | 16.9 | inactive |  | selectivity ratio [10]: 37; selectivity ratio [8]: 35.5
CNC(=O)/C=C/CNC(=O)c1ccc([N+](=O)[O-])s1 | 6.27 | 6.89 | 6.85 | > 75 |  | 43.9% | > 60 | t1/2 [9]: > 60 min; C0 at 24 h [11]: 636 ng/mL; half-life [12]: 24 min; AUC(0-t) at 24 h [13]: 333 ng·h/mL; AUC [14]: 343.2 ng·h/mL; Vd [15]: 1.7 L/kg; clearance [16]: 48.8 mL/min/kg; Vd [17]: 1.6 L/kg; MRT [18]: 30 min; Tmax [19]: 18 min; Cmax [20]: 1650 ng/mL; half-life [21]: 30 min; AUC(0-t) at 24 h [22]: 1700 ng·h/mL; F [23]: 99.2%; AUC [24]: 1702.8 ng·h/mL; MRT [25]: 54 min; Activity [26]: Active; Activity [27]: Active; Activity [28]: Active; Activity [29]: Active
CNC(=O)/C=C/CNC(=O)c1ccc([N+](=O)[O-])o1 | 5.77 | 6.33 | 6.66 | > 75 |  | 17% |  | 
Nc1nc(N)nc(Nc2ccc([As]3SCC(CO)S3)cc2)n1 (stereo not drawn) [MELARSOPROL] |  | 8.00 | 8.00 |  |  |  |  | 
O=C(NC/C=C/S(=O)(=O)c1ccccc1)c1ccc([N+](=O)[O-])s1 | 5.20 | 6.49 | 6.21 | 20.4 |  |  |  | 
O=C(NCCCS(=O)(=O)c1ccccc1)c1ccc([N+](=O)[O-])o1 | 6.00 |  |  | 44.6 | 45 | 15% |  | 
O=C(N[C@H](/C=C/S(=O)(=O)c1ccccc1)CCc1ccccc1)c1ccc([N+](=O)[O-])o1 | 6.96 | 7.15 | 5.56 |  |  | 78.1% |  | CC50 at 72 h [30]: 5.17 µM
